From ChEMBL document CHEMBL2034950, “Sphingolipid analogues inhibit development of malaria parasites” (ACS Med Chem Lett, 2012)
pIC50: −log10 of the molar value. Activity calls are given as the source filed them. The rule behind the calls is not given here.

What was measured:
[1] = Cytotoxicity against human HFF1 cells at 10 uM after 72 hrs by SRB assay; assay type: cell-based; settings: hff-1, 72 h
How it was run: (§1)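 Human foreskin fibroblasts (HFF-1) were seeded at 20,000 cells per plate, incubated with compound at 10 or 50 μM for 72 h, and read by sulforhodamine B assay.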

Plasmodium knowlesi = experiment: Antimalarial activity against Plasmodium knowlesi infected in rhesus monkey RBC assessed as [3H]-hypoxanthine incorporation after 12 hrs by scintillation counting; assay type: functional, organism-based
How it was run: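 Dose-response assay of in vitro parasite growth and replication in red blood cells, read as [³H]-hypoxanthine uptake. IC50 values were derived, with the error given as standard deviation.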

[2] = Cytotoxicity against human HFF1 cells at 50 uM after 72 hrs by SRB assay; assay type: cell-based; settings: hff-1, 72 h; how it was run: as §1
Plasmodium falciparum [3] = experiment: Antimalarial activity against chloroquine-sensitive Plasmodium falciparum D6 infected in O-positive human RBC assessed as [3H]-hypoxanthine incorporation after 48 hrs by scintillation counting; assay type: functional, organism-based
How it was run: (§2)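 Growth inhibition in vitro by [3H]-hypoxanthine uptake in parasitized RBCs; dose-response runs to derive IC50.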

Plasmodium falciparum [4] = experiment: Antimalarial activity against chloroquine-resistant Plasmodium falciparum W2 infected in O-positive human RBC assessed as [3H]-hypoxanthine incorporation after 48 hrs by scintillation counting; assay type: functional, organism-based; how it was run: as §2
Plasmodium falciparum [5] = experiment: Antimalarial activity against chloroquine-sensitive Plasmodium falciparum D6 infected in O-positive human RBC assessed as [3H]-hypoxanthine incorporation after 48 hrs by scintillation counting in presence of BSA; assay type: functional, organism-based
Plasmodium falciparum [6] = experiment: Antimalarial activity against chloroquine-resistant Plasmodium falciparum W2 infected in O-positive human RBC assessed as [3H]-hypoxanthine incorporation after 48 hrs by scintillation counting in presence of BSA; assay type: functional, organism-based
[7] = Cmax in mouse RBC at 30 mg/kg, po QD; assay type: ADME, organism-based, Erythrocyte; set-up: dose 30 mg/kg, route oral; settings: red blood cells (RBC)
How it was run: (§3)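 Mice were dosed orally once daily at 30 mg/kg for five days. Drug levels were followed over time in plasma and in red blood cells on day 1 and on day 5 of dosing.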

[8] = Tmax in mouse plasma at 30 mg/kg, po QD; assay type: ADME, organism-based; set-up: dose 30 mg/kg, route oral; how it was run: as §3
[9] = AUC (0 to infinity) in mouse RBC at 30 mg/kg, po QD; assay type: ADME, organism-based, Erythrocyte; set-up: time infinity, dose 30 mg/kg, route oral; settings: red blood cells (RBC); how it was run: as §3
[10] = AUC (0 to infinity) in mouse plasma at 30 mg/kg, po QD; assay type: ADME, organism-based; set-up: time infinity, dose 30 mg/kg, route oral; how it was run: as §3
[11] = Half life in mouse RBC at 30 mg/kg, po QD; assay type: ADME, organism-based, Erythrocyte; set-up: dose 30 mg/kg, route oral; settings: red blood cells (RBC); how it was run: as §3
[12] = Half life in mouse plasma at 30 mg/kg, po QD; assay type: ADME, organism-based; set-up: dose 30 mg/kg, route oral; how it was run: as §3
[13] = Ratio of drug uptake in mouse RBC to mouse plasma at 30 mg/kg, po QD; assay type: ADME, organism-based; set-up: dose 30 mg/kg, route oral; settings: red blood cells (RBC) / plasma; how it was run: as §3
Plasma = experiment: Apparent volume of distribution during terminal phase in mouse plasma at 30 mg/kg, po QD; assay type: ADME, organism-based; set-up: dose 30 mg/kg, route oral; settings: in vivo; how it was run: as §3
[14] = Apparent volume of distribution during terminal phase in mouse RBC at 30 mg/kg, po QD; assay type: ADME, organism-based, Erythrocyte; set-up: dose 30 mg/kg, route oral; settings: red blood cells (RBC), read-out: Vz/F; how it was run: as §3
[15] = Cmax in mouse plasma at 30 mg/kg, po QD; assay type: ADME, organism-based; set-up: dose 30 mg/kg, route oral; how it was run: as §3
Plasmodium falciparum [16] = experiment: Antimalarial activity against chloroquine-resistant Plasmodium falciparum W2 infected in O-positive human RBC assessed as parasitemia at 546.94 ng/mL after 48 hrs by Giemsa staining-based microscopic analysis; assay type: functional
Plasmodium falciparum [17] = experiment: Antimalarial activity against chloroquine-resistant Plasmodium falciparum W2 infected in O-positive human RBC assessed as trophozoite-stage parasites at 546.94 ng/mL after 48 hrs by Giemsa staining-based microscopic analysis (reference value: 4.2%); assay type: functional
Plasmodium falciparum [18] = experiment: Antimalarial activity against chloroquine-resistant Plasmodium falciparum W2 infected in O-positive human RBC assessed as schizont-stage parasites at 546.94 ng/mL after 48 hrs by Giemsa staining-based microscopic analysis (reference value: 8.05%); assay type: functional
Plasmodium falciparum [19] = experiment: Antimalarial activity against chloroquine-resistant Plasmodium falciparum W2 infected in O-positive human RBC assessed as ring-stage parasites at 546.94 ng/mL after 48 hrs by Giemsa staining-based microscopic analysis (reference value: 87.9%); assay type: functional
Plasmodium falciparum [20] = experiment: Antimalarial activity against chloroquine-resistant Plasmodium falciparum W2 infected in O-positive human RBC assessed as aberrant form of trophozoite-stage parasites at 546.94 ng/mL after 28 to 48 hrs by Giemsa staining-based microscopic analysis; assay type: functional, organism-based
Plasmodium falciparum [21] = experiment: Antimalarial activity against chloroquine-resistant Plasmodium falciparum W2 infected in O-positive human RBC assessed as aberrant form of ring-stage parasites at 546.94 ng/mL after 28 to 48 hrs by Giemsa staining-based microscopic analysis; assay type: functional, organism-based

Structure (SMILES)	Activity [1]	pIC50 (Plasmodium knowlesi)	Activity [2]	pIC50 (Plasmodium falciparum [3])	pIC50 (Plasmodium falciparum [4])	pIC50 (Plasmodium falciparum [5])	pIC50 (Plasmodium falciparum [6])	also measured
CCCCCCCCCCCCC[C@H](O)C[C@@H](O)[C@H](C)N	Non-toxic	4.69	Toxic	4.75	5.04			
CCCCCCCCCCCCC[C@H](O)C[C@H](O)C1(N)CC1 (racemic)						5.26	5.00	
CCCCCCCCCCCCCCCC(=O)N[C@@H](C)[C@@H](O)C[C@@H](O)CCCCCCCCCCCCC	Non-toxic		Toxic					Activity (Plasmodium knowlesi): inactive; Activity (Plasmodium falciparum [3]): inactive; Activity (Plasmodium falciparum [4]): inactive
CCCCCCCCCCCCCC(O)CC(=O)C(C)(C)N (racemic)						5.60	5.59	
CCCCCCCCCCCCC[C@H](O)C[C@@H](O)[C@H](C)NC	Non-toxic		Toxic	4.84	5.09			
CCCCCCCCCCCCC[C@H](O)C[C@H](O)[C@H](C)N(C)C	Non-toxic	5.17	Toxic	5.15	5.36			
CCCCCCCCCCCCC[C@H](O)C[C@H](O)[C@@H]1CCCN1	Non-toxic	5.20	Toxic	5.01	5.36			
CCCCCCCCCCCCCC(O)C/C(=N\O)C(C)(C)N (racemic)						5.13	5.00	
CCCCCCCCCCCCC[C@H](O)C[C@H](O)[C@H](C)N [ENIGMOL]	Non-toxic	4.98	Toxic	4.90	5.13	5.28	5.04	Cmax [7]: 3300 nM; Tmax [8]: 2 h; AUC(0-inf) [9]: 50.7 µM·h; AUC(0-inf) [10]: 14.4 µM·h; half-life [11]: 8.9 h; half-life [12]: 10.7 h; Kp [13]: 3; Vz/F (Plasma): 4.4 L/kg; Vd/F [14]: 25 L/kg; Cmax [15]: 1100 nM
CCCCCCCCCCCCC[C@@H](O)C[C@H](O)C(C)(C)N (racemic)						5.39	5.13	
CCCCCCCCCCCCC[C@@H](O)C[C@H](O)C1(N)CC1 (racemic)						4.95	5.14	
CCCCCCCC(F)(F)CCCCC[C@H](O)C[C@H](O)[C@H](C)NC	Non-toxic		Toxic	5.14	5.62			
CCCCCCCCCCCCC[C@H](O)C[C@H](O)C(C)(C)NC (racemic)						6.15	6.60	
CCCCCCCCCCCCC[C@H](O)C[C@H](O)C(C)(C)N (racemic)						5.28	5.33	
CCCCCCCCCCCCC[C@H](O)C[C@H](O)[C@H](C)NC(C)=O	Non-toxic		Toxic	4.95	4.88			Activity (Plasmodium knowlesi): inactive
O[C@@H](c1cc(C(F)(F)F)nc2c(C(F)(F)F)cccc12)[C@H]1CCCCN1 (relative stereo) [(S,R)-MEFLOQUINE]		7.40					9.40	
CCCCCCCC(F)(F)CCCCC[C@H](O)C[C@H](O)[C@H](C)N	Non-toxic		Toxic	4.90	5.25			
CCCCCCCCCCCCC[C@@H](O)C[C@H](O)[C@H](C)N	Non-toxic	4.75	Toxic	4.90	5.09			
CCCCCCCCCCCCC[C@H](O)C[C@H](O)[C@H](C)NC	Non-toxic	5.77	Toxic	5.33	5.80	5.77	6.05	Activity (Plasmodium falciparum [16]): 1.3%; Activity (Plasmodium falciparum [17]): 39.2%; Activity (Plasmodium falciparum [18]): 18.9%; Activity (Plasmodium falciparum [19]): 41.9%; Activity (Plasmodium falciparum [20]): Active; Activity (Plasmodium falciparum [21]): Active
